Active and inactive are the calls of the source. The rule behind the calls is not given here.
Assays:
HL2/3 = assay: Inhibition of HIV gp41 activity assessed as inhibition of TZM-bl and HL2/3 cell fusion at 100 uM after 6 hrs by luciferase reporter assay; type: cell-based; details: Human immunodeficiency virus
Method in brief: (§1)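 TZM-bl target cells (2.5×10^4/well) were seeded; 24 h later HL2/3 effector cells (5.0×10^4/well, […]) were added together with compound diluted in DMSO to a final 100 µM. After 6 h, Tat-driven LTR-luciferase luminescence (fusion) and cell viability were read in a combined reporter/viability kit. Six replicates; ANOVA with Tukey post hoc test against untreated co-culture.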

[1] = Inhibition of HIVgp41 activity assessed as inhibition of TZM-bl and HL2/3 cell fusion after 6 hrs by luciferase reporter assay; type: cell-based; details: Human immunodeficiency virus 1, HL2/3, 6 h
Method in brief: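 Dose-response runs of the TZM-bl/HL2/3 co-culture luciferase fusion assay over a range of concentrations. Viability signal was scaled to the maximal signal (fraction of maximal proliferation). Each well's fusion luminescence was divided by that fraction, background was subtracted, and values were normalized to fraction of maximal effect. IC50 was taken from curve fitting.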

[2] = test system: Human immunodeficiency virus; assay: Inhibition of HIVgp41 activity assessed as fluorescence intensity at 800 uM by FRET assay relative to 40 uM bithionol
[3] = Cytotoxicity against human TZM-bl cells at 100 uM; type: cell-based; method in brief: as §1
[4] = Cytotoxicity against human HL2/3 cells at 100 uM; type: cell-based; details: hl2/3, 100 µM; method in brief: as §1

SMILES	Activity (HL2/3)	IC50 [1] [µM]	Activity [2]	Activity [3]	Activity [4]
COc1ccc(-c2cc(C(=O)NCc3ccc(Cl)cc3)n[nH]2)cc1S(=O)(=O)N1CCOCC1	Active	58.6	inactive	Non-toxic	Non-toxic
CCn1c(SCC(=O)N/N=C/c2cccc(Oc3ccccc3)c2)nnc1-c1ccc(OC)cc1	Active	56.7	inactive	Non-toxic	Non-toxic
